Our source for the MEC values is ChEMBL document CHEMBL2424598, “Identification and optimization of pteridinone Toll-like receptor 7 (TLR7) agonists for the oral treatment of viral hepatitis” (J Med Chem, 2013).

In the test the target is T1, Toll-like receptor 7 (Homo sapiens) (UniProt Q9NYK1).
T1 sequence (whole entry): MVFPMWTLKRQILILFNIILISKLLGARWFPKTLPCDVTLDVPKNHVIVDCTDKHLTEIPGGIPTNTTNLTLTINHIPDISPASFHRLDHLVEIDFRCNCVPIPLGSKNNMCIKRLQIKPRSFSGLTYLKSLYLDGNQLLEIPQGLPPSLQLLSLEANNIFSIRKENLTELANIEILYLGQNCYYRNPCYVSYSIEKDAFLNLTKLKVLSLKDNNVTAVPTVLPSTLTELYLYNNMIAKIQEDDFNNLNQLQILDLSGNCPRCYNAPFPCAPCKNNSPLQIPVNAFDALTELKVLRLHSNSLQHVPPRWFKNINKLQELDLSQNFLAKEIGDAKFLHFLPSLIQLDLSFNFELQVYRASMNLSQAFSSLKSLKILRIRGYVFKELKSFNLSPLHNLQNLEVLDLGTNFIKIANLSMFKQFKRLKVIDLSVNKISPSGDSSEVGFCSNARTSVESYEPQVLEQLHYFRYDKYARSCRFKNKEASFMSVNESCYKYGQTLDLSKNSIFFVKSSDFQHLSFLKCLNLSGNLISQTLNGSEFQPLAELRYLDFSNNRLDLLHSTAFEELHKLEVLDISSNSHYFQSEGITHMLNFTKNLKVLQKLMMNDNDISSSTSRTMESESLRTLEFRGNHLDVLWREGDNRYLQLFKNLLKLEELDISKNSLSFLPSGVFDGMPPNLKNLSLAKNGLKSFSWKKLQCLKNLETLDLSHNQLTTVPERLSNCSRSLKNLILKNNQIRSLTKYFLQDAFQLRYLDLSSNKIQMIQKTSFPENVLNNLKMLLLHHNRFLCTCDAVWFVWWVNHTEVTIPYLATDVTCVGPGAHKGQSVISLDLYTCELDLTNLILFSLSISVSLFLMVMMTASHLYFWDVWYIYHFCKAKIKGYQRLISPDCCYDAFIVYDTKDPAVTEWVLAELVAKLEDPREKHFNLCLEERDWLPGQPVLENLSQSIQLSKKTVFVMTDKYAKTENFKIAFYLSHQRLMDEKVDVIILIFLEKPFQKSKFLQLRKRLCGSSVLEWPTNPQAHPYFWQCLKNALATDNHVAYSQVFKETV
Put plainly: Agonist activity at TLR7-mediated IFNalpha production in human PBMC assessed as minimum concentration of compound necessary to generate >3 fold of cytokine levels relative to control. The method in brief:
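Cryopreserved PBMCs from leukapheresis of a single healthy human donor, chosen as a consistent, robust responder to TLR7 agonist stimulation. Cells were incubated with compound for 24 h over an eight-point concentration range. Secreted IFN-α was measured to build dose-response curves. MEC was taken as the lowest concentration giving cytokine levels ≥3-fold over untreated control cultures.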

Turning to `CCCCOc1nc(N)c2c(n1)N(Cc1cccc(CN3CCCC3)c1)CC(=O)N2` [VESATOLIMOD], the MEC turned out to be 3 nM.
